Blank lines part the entries; values can stand above or below the molecule they belong to. The source made the active and inactive calls. The rule behind the calls is not given here.
Legend:
[1] = Cytotoxicity against human HSC after 4 days at 100 uM by luminescent cell viability assay; conditions: 96 h
In short: (§1)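 Sixth-passage HSCs (kept as neurospheres in DMEM/F12 with bFGF, EGF, B27) plated at 1×10^3 cells/well in basic medium, left 24 h, then given serial dilutions for 4 days. DMSO as negative control, bFGF as positive control. Read-out by CellTiter-Glo: reagent added to the cells, 10 min at ambient temperature, then luminescence read. Values relative to DMSO (100%). At least triplicate, repeated three times, mean ± SD.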

[2] = Solubility of the compound in DMSO; type: physicochemical
[3] = Induction of human HSC proliferation after 4 days by luminescent cell viability assay; type: functional; in short: as §1
[4] = Inhibition of human HSC proliferation after 4 days by luminescent cell viability assay; conditions: 96 h; in short: as §1
[5] = Cytotoxicity against human HSC assessed as morphological changes 13.8 to 40.2 uM up to 6 days by phase contrast microscopy; conditions: 144 h
In short: (§2)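 Phase-contrast microscope images of HSCs treated with various concentrations, DMSO or bFGF, taken at 2, 4 and 6 days. Scored by morphology, including signs of differentiation such as axonal growth or adipose drop appearance.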

[6] = species: Homo sapiens; assay: Induction of human PSC proliferation after 4 days by luminescent cell viability assay; type: functional
In short: (§3)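 Sixth-passage PSCs (expanded in DMEM/F12, 7.33 mM glucose, with 10% FBS and 20 ng/mL bFGF) plated at 1×10^3 cells/well in basic medium, left 24 h, then treated for 4 days. DMSO as negative control. Viability read by CellTiter-Glo luminescence after 10 min at ambient temperature. At least triplicate, repeated three times, mean ± SD.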

[7] = Cytotoxicity against human HSC assessed as axonal growth or adipose drop appearance 13.8 to 40.2 uM up to 6 days by phase contrast microscopy; conditions: 144 h; in short: as §2
[8] = species: Homo sapiens; assay: Induction of human HSC proliferation under serum free condition after 4 days by cell counting and luminescent cell viability assay; type: functional
In short: (§4)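 HSCs kept serum-free without bFGF, seeded at 1×10^3 cells/well, then given a range of concentrations for 2, 4 and 6 days. Read at each time point by phase-contrast imaging, cell counting (three pictures per group, haemocytometer) and CellTiter-Glo luminescence. DMSO as negative control, bFGF as positive control. Mean ± SD.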

[9] = Induction of human HSC proliferation assessed as population doubling time at 41.6 uM by cell counting and luminescent cell viability assay (reference value: 73.6 hrs); type: functional
[10] = species: Homo sapiens; assay: Induction of human CSC proliferation after 4 days by luminescent cell viability assay; type: functional
In short: as §3, with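 “Third-passage CSCs (maintained” for “Sixth-passage PSCs (expanded”, “IMDM” for “DMEM/F12, 7.33 mM glucose,”, “2-mercaptoethanol)” for “20 ng/mL bFGF)”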

[11] = species: Homo sapiens; assay: Induction of human HSC proliferation assessed as fold increase after 6 days by direct phase contrast microscopy; type: functional; in short: as §4
[12] = species: Homo sapiens; assay: Induction of human HSC proliferation under serum free condition at 5 to 40 uM by cell counting and luminescent cell viability assay; type: functional; conditions: TDE = time-dependent effect; in short: as §4
[13] = Homo sapiens, 96 h, read-out: EC50

SMILES: NNC(=S)Nc1ccc(-c2nnc(S)o2)cc1Br
Activity [1]: Toxic
solubility [2]: soluble
EC50 [3, 13]: 10 µM

SMILES: S=C(NNCc1ccccc1)Nc1ccc(-c2nnc(S)o2)cc1
solubility [2]: soluble
EC50 [3]: Not Active

SMILES: CNNC(=S)Nc1ccc(-c2nnc(S)o2)cc1
solubility [2]: soluble

SMILES: NNC(=S)Nc1ccc(-c2nnc(S)o2)cc1 [STEMAZOLE]
Activity [1]: Non-toxic
Activity [5]: Non-toxic
Activity [6]: Active
solubility [2]: soluble
EC50 [3, 13]: 7.5 µM
Activity [7]: Non-toxic
Activity [8]: Dose-dependent effect
Time [9]: 48.5 h
Activity [10]: Active
fold change (FC) [11]: 3
Activity [12]: tde

Second part, led by results:

solubility [2]: soluble
SMILES: S=C(NNc1ccc(Cl)cc1)Nc1ccc(-c2nnc(S)o2)cc1
IC50 [4]: 3.2 µM

solubility [2]: soluble
SMILES: COc1ccc(NNC(=S)Nc2ccc(-c3nnc(S)o3)cc2)cc1
IC50 [4]: 42.7 µM

solubility [2]: soluble
SMILES: S=C(NNc1ccccc1)Nc1ccc(-c2nnc(S)o2)cc1
IC50 [4]: 8.3 µM
